IC50, EC50 and CC50 data for 22 molecules are collected here from ChEMBL document CHEMBL3992515, “Design, synthesis, and evaluation of a novel series of macrocyclic inhibitors of norovirus 3CL protease” (Eur J Med Chem, 2017).

Data set [1] can be described thus: Inhibition of Norovirus 3CLpro using Edans-DFHLQ/GP-Dabcyl as substrate preincubated for 30 mins followed by substrate addition measured after 1 hr by FRET assay. In outline:
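Protease and serial compound dilutions up to 100 μM (or DMSO) held in 20 mM HEPES pH 8, 200 mM NaCl, 0.4 mM EDTA, 60% glycerol, 6 mM DTT at 37°C for 30 min, then substrate added. Fluorescence (ex 360/em 460 nm) read 1 h later, background subtracted (no-protease well). IC50 from variable-slope curve fit; average of at least two determinations.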

Data set [2] has as its system Norovirus. The data set is described as follows: Antiviral activity against Norovirus replicon infected in human HG23 cells assessed as inhibition of viral RNA replication after 48 hrs by qRT-PCR method. The format is functional, cell-based. A digest of the protocol:
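HG23 cells (NV replicon-harboring hepatoma), confluent and semi-confluent, given medium with DMSO (<0.1%) or compound up to 20 μM for 48 h. Total RNA extracted and viral genome quantified by real-time qRT-PCR. EC50 fitted from dose-response; average of at least two determinations.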
In general terms: In antiviral work, replicon cells carry a viral genome segment that copies itself.

Data set [3] is described as follows: Cytotoxicity against human HG23 cells after 48 hrs by crystal violet staining-based assay. The format is cell-based. The note with it: for CC50 at 48 h: HG23 cells, read-out: TC50; for CC50: hg23, 48 h, 48 h, read-out: TC50 (the source's name). A digest of the protocol: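 Confluent NV replicon-bearing hepatoma HG23 cells exposed to compound at 1 to 100 μM for 48 h. Cytotoxicity read by CytoTox 96 nonradioactive assay and crystal violet staining; CC50 taken as concentration giving 50% cell death, averaged over at least two determinations.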

For data set [4], the system named is Murine norovirus. The data set is described as follows: Antiviral activity against MNV replicon infected in mouse RAW264.7 cells assessed as inhibition of viral RNA replication after 24 hrs. The note with it: RAW264.7, 24 h.
The subject of data set [5] is Murine norovirus. Briefly: Antiviral activity against MNV replicon infected in mouse RAW264.7 cells assessed as inhibition of viral RNA replication after 24 hrs. The format is functional, cell-based. In outline: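 Confluent RAW264.7 cells infected with MNV at MOI 0.1 for 1 h; inoculum then replaced with medium containing compound (up to 20 μM) or DMSO (0.1%). Further 24 h incubation; virus replication quantified by TCID50 titration. EC50 from dose-response fitting; values average of at least two determinations.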

Each structure is given as a SMILES string.

Regarding `O=C1CC[C@@H](C(O)S(=O)(=O)O)NC(=O)C2(CCCCC2)NC(=O)OC(c2cccc(Cl)c2)CCCCCCN1` (stereo partly drawn), the IC50 in data set [1] is > 100 µM. The EC50 in data set [2] (Norovirus, HG23, 48 h) was > 20 µM; in data set [4] it was > 20 µM. Further, the CC50 at 48 h in data set [3] turned out to be 46.6 µM.
As to `O=C1CC[C@@H](C(O)S(=O)(=O)O)NC(=O)C2(CCCCC2)NC(=O)OC(c2cccc(Cl)c2)CCCCCN1` (stereo partly drawn), the IC50 in data set [1] was > 100 µM. Further, the EC50 in data set [2] (Norovirus, HG23, 48 h) was > 20 µM; in data set [4], > 20 µM. For the same molecule, in data set [3], the CC50 at 48 h was 48.5 µM.
On to `C[C@@H]1NC(=O)OC(c2cccc(Cl)c2)CCCCCNC(=O)CC[C@@H](C=O)NC1=O` (stereo partly drawn), for which the IC50 in data set [1] was > 100 µM. Also, the EC50 is > 20 µM in data set [2] (Norovirus, HG23, 48 h) and > 20 µM in data set [4]. For the same molecule, the CC50 at 48 h in data set [3] was > 100 µM.
Molecule `CC(C)C[C@@H]1NC(=O)OC(c2cccc(Cl)c2)CCCCCCNC(=O)CC[C@@H](C=O)NC1=O` (stereo partly drawn) gave a half-inhibitory concentration (IC50) in data set [1] of 6.3 µM. Further, the EC50 in data set [2] (Norovirus, HG23, 48 h) is 5.4 µM; in data set [4], > 20 µM. Further, in data set [3], the CC50 at 48 h stood at 67.4 µM.
`CC(C)C[C@@H]1NC(=O)OC(c2ccccc2)CCCCCNC(=O)CC[C@@H](C=O)NC1=O` (stereo partly drawn) displayed an IC50 in data set [1] of 1.3 µM. Besides, the EC50 in data set [2] (Norovirus, HG23, 48 h) was 7.7 µM; in data set [4], > 20 µM. Also, in data set [3], the CC50 at 48 h was > 100 µM.
In the case of `O=C[C@@H]1CCC(=O)NCCCCCC(c2cccc(Cl)c2)OC(=O)NC2(CCCCC2)C(=O)N1` (stereo partly drawn), in data set [1], the half-inhibitory concentration (IC50) was > 100 µM. The EC50 in data set [2] (Norovirus, HG23, 48 h) is > 20 µM; in data set [4] it was > 20 µM. In addition, in data set [3], the CC50 at 48 h was found to be 62.4 µM.
Regarding `O=C[C@@H]1CCC(=O)NCCCCCC(c2cccc(Cl)c2)OC(=O)N[C@@H](CC2CCCCC2)C(=O)N1` (stereo in doubt; form 1), the IC50 in data set [1] is 4.1 µM. The 50% effective concentration (EC50) in data set [2] (Norovirus, HG23, 48 h) is 2.1 µM; in data set [4], 4.3 µM. Also, in data set [3], the CC50 at 48 h came to 62.4 µM.
In data set [1], `CC(C)C[C@@H]1NC(=O)OC(Cc2ccccc2)CC/C=C/CNC(=O)CC[C@@H](C=O)NC1=O` (stereo partly drawn) yielded an IC50 of 2.5 µM. For the same molecule, the EC50 was 3.1 µM in data set [2] (Norovirus, HG23, 48 h) and > 20 µM in data set [4]. Besides, the CC50 at 48 h in data set [3] was > 100 µM.
As for `CC(C)C[C@@H]1NC(=O)OC(c2cccc(Cl)c2)CCCCCNC(=O)CC[C@@H](C(=O)C(=O)NC2CC2)NC1=O` (stereo partly drawn), the half-inhibitory concentration (IC50) in data set [1] is 2.3 µM. Besides, the EC50 in data set [2] (Norovirus, HG23, 48 h) came to 9.1 µM; in data set [4] it was 15.5 µM. Further, the CC50 at 48 h in data set [3] was 53.1 µM.
Turning to `C[C@@H]1NC(=O)OC(c2cccc(Cl)c2)CCCCCCNC(=O)CC[C@@H](C=O)NC1=O` (stereo partly drawn), the midpoint of inhibition in data set [1], the IC50, lay at 62.3 µM. For the same molecule, the EC50 is 9.5 µM in data set [2] (Norovirus, HG23, 48 h) and > 20 µM in data set [4]. In addition, the CC50 at 48 h in data set [3] is > 100 µM.
Take `CC(C)C[C@@H]1NC(=O)OC(c2cccc(Cl)c2)CCCCCONC(=O)CC[C@@H](C=O)NC1=O` (stereo in doubt; 36A): the IC50 in data set [1] amounted to 30.5 µM. Further, the EC50 was determined as 3.6 µM in data set [2] (Norovirus, HG23, 48 h) and 15.5 µM in data set [4]. The CC50 at 48 h in data set [3] was 68.3 µM.
For `CC(C)C[C@@H]1NC(=O)OC(CCCc2ccccc2)CCCCCNC(=O)CC[C@@H](C(O)S(=O)(=O)O)NC1=O` (stereo partly drawn) the same measures were 6.8 µM, 4.6 µM, > 20 µM and 69.2 µM.
`O=C[C@@H]1CCC(=O)NCCCCCC(c2cccc(Cl)c2)OC(=O)N[C@@H](CC2CCCCC2)C(=O)N1` (stereo in doubt; form 2) came in with an IC50 in data set [1] of 6.5 µM. Further, the EC50 in data set [2] was determined as 2.5 µM; in data set [5], 6.5 µM. Also, in data set [3], the CC50 worked out at 45.3 µM.
`CC(C)C[C@@H]1NC(=O)OC(Cc2ccccc2)CCCCCNC(=O)CC[C@@H](C=O)NC1=O` (stereo partly drawn): half-maximal inhibition in data set [1] (IC50) required 4.6 µM. Moreover, the EC50 in data set [2] (Norovirus, HG23, 48 h) was 8.8 µM; in data set [4], > 20 µM. Also, the CC50 at 48 h in data set [3] was > 100 µM.
In the case of `CCCCCC1CCCCCNC(=O)CC[C@@H](C(O)S(=O)(=O)O)NC(=O)[C@H](CC(C)C)NC(=O)O1` (stereo partly drawn), the half-maximal inhibitory concentration (IC50) in data set [1] was 5.1 µM. Further, the 50% effective concentration (EC50) in data set [2] (Norovirus, HG23, 48 h) worked out at 3.5 µM; in data set [4] it was 14.6 µM. The CC50 at 48 h in data set [3] was 78.5 µM.
The molecule `CC(C)C[C@@H]1NC(=O)OC(c2cccc(Cl)c2)CCCCCONC(=O)CC[C@@H](C=O)NC1=O` (stereo in doubt; 36B) returned an IC50 in data set [1] of 46.7 µM. The EC50 in data set [2] was 5.1 µM; in data set [5], 13.4 µM. Moreover, in data set [3], the CC50 came to 73.8 µM.
`CC(C)C[C@@H]1NC(=O)OC(c2cccc(Cl)c2)CCCCCNC(=O)CC[C@@H](C(O)S(=O)(=O)O)NC1=O` (stereo partly drawn) yielded a concentration for half-maximal inhibition (IC50) in data set [1] of 1.1 µM. Further, the EC50 in data set [2] (Norovirus, HG23, 48 h) amounted to 1.6 µM; in data set [4], 15.1 µM. In data set [3], the CC50 at 48 h is > 100 µM.
The corresponding values for `CC(C)C[C@@H]1NC(=O)OC(CCCc2ccccc2)CCCCCNC(=O)CC[C@@H](C=O)NC1=O` (stereo partly drawn) are 4.2 µM, 7.5 µM, > 20 µM and 71.5 µM.
Turning to `CC(C)C[C@@H]1NC(=O)OC(c2cccc(Cl)c2)CCCCCNC(=O)CC[C@@H](C=O)NC1=O` (stereo partly drawn), 1.5 µM corresponded to half-maximal inhibition in data set [1] (IC50). Further, the half-maximal effective concentration (EC50) in data set [2] (Norovirus, HG23, 48 h) was found to be 1.8 µM; in data set [4], 13.2 µM. Moreover, in data set [3], the CC50 at 48 h was > 100 µM.
Consider `O=C[C@@H]1CCC(=O)NCCCCCCC(c2cccc(Cl)c2)OC(=O)NC2(CCCCC2)C(=O)N1` (stereo partly drawn), for which the 50% inhibitory concentration (IC50) in data set [1] was > 100 µM. Further, the half-maximal effective concentration (EC50) in data set [2] (Norovirus, HG23, 48 h) is > 20 µM; in data set [4], > 20 µM. Also, in data set [3], the CC50 at 48 h worked out at 53.3 µM.
`O=C[C@@H]1CCC(=O)NC/C=C/CCC(c2cccc(Cl)c2)OC(=O)N[C@@H](CC2CCCCC2)C(=O)N1` (stereo partly drawn) had a 50% inhibitory concentration (IC50) in data set [1] of 1.3 µM. Also, the half-maximal effective concentration (EC50) in data set [2] (Norovirus, HG23, 48 h) stood at 1.5 µM; in data set [4], 3.1 µM. Moreover, the CC50 at 48 h in data set [3] amounted to 42.3 µM.
With `CCCCCC1CCCCCNC(=O)CC[C@@H](C=O)NC(=O)[C@H](CC(C)C)NC(=O)O1` (stereo partly drawn), the IC50 in data set [1] came to 3.2 µM. For the same molecule, the half-maximal effective concentration (EC50) in data set [2] (Norovirus, HG23, 48 h) amounted to 3.1 µM; in data set [4], 12.1 µM. Moreover, the CC50 at 48 h in data set [3] was 72.7 µM.

In general, IC50 refers to the concentration at which inhibition is half-maximal. Low values mean greater potency in that assay, high ones weaker potency in that assay. By EC50 is commonly meant the concentration at which the effect is half-maximal.
